Laboratory results published in ChEMBL document CHEMBL5724801, “EUbOPEN Chemogenomics Library - Multiplex” (2024).
“And” between values parts separate entries of the source, which are not always exact repeats. Identical values can stand only once.

Tested on: HEK-293T
Assay: Multiplex assay against HEK293T
Format: toxicity, cell-based
Settings: human
Procedure, shortened: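 At seeding, live cells were stained with Hoechst33342, BioTracker Green Microtubule Cytoskeleton Dye, MitoTracker Red and Annexin V Alexa Fluor 680. After compound addition they were imaged on a CQ1 microscope at 37°C and 5% CO2, and CellPathfinder machine-learning gating sorted them into Hoechst high-intensity objects or normal cells, with normal cells further split into healthy, pyknosed or fragmented nuclei and pyknosed cells into mitotic or apoptotic. Tubulin, mitochondrial-mass and membrane-permeability phenotypes are given as per cents of cells with healthy nuclei.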

[1] = 12 h, 1 µM, compound concentration 1 uM
[2] = 12 h, 10 µM, compound concentration 10 uM
[3] = 24 h, 1 µM, compound concentration 1 uM
[4] = 24 h, 10 µM, compound concentration 10 uM
[5] = 48 h, 1 µM, compound concentration 1 uM
[6] = 48 h, 10 µM, compound concentration 10 uM

CC(C)C[C@H](NC(=O)c1cc2ccccc2s1)C(=O)N1CCN(C(=O)[C@H](CO)NS(=O)(=O)c2ccc(Cl)cc2Cl)CC1
Population Apoptotic (%) [1]: 10.07% and 13.45% | Population Fragmented Nuclei (%) [1]: 3.47% and 8.64% | Population Healthy Nuclei (%) [1]: 52.68% and 17.9% | Population Hoechst High Intensity Objects (%) [1]: 0.31% and 0% | Population Membrane Permeable-Phenotype (%) [1]: 1.8% and 0% | Population Mitochondria Different-Phenotype (%) [1]: 37.13% and 31.03% | Population Mitotic Cells (%) [1]: 89.93% and 86.55% | Population Normal (%) [1]: 99.69% and 100% | Population Pyknosed Nuclei (%) [1]: 43.85% and 73.46% | Population Tubulin-Different-Phenotype (%) [1]: 16.17% and 48.28% | Total Cell Count [1]: 318 and 162 | Population Apoptotic (%) [2]: 19.05% and 16.13% | Population Fragmented Nuclei (%) [2]: 2.43% and 2.16% | Population Hoechst High Intensity Objects (%) [2]: 0.69% and 0% | Population Membrane Permeable-Phenotype (%) [2]: 0.88% and 0% | Population Mitotic Cells (%) [2]: 80.95% and 83.87% | Population Normal (%) [2]: 99.31% and 100% | Population Pyknosed Nuclei (%) [2]: 58.33% and 89.21% | Population Tubulin-Different-Phenotype (%) [2]: 87.61% and 58.33% | Total Cell Count [2]: 290 and 139 | Population Apoptotic (%) [3]: 16.78% and 26.05% | Population Fragmented Nuclei (%) [3]: 1.48% and 4.6% | Population Healthy Nuclei (%) [3]: 67.09% and 27.01% | Population Hoechst High Intensity Objects (%) [3]: 0% | Population Membrane Permeable-Phenotype (%) [3]: 2.83% and 2.13% | Population Mitochondria Different-Phenotype (%) [3]: 27.67% and 38.3% | Population Mitotic Cells (%) [3]: 83.22% and 73.95% | Population Normal (%) [3]: 100% | Population Pyknosed Nuclei (%) [3]: 31.43% and 68.39% | Population Tubulin-Different-Phenotype (%) [3]: 38.68% and 19.15% | Total Cell Count [3]: 474 and 174 | Population Apoptotic (%) [4]: 47.8% and 42.62% | Population Fragmented Nuclei (%) [4]: 3.25% and 4.03% | Population Hoechst High Intensity Objects (%) [4]: 0.65% and 0% | Population Membrane Permeable-Phenotype (%) [4]: 0% and 4.76% | Population Mitochondria Different-Phenotype (%) [4]: 74.82% and 42.86% | Population Mitotic Cells (%) [4]: 52.2% and 57.38% | Population Normal (%) [4]: 99.35% and 100% | Population Pyknosed Nuclei (%) [4]: 51.62% and 81.88% | Population Tubulin-Different-Phenotype (%) [4]: 100% and 90.48% | Total Cell Count [4]: 310 and 149 | Population Apoptotic (%) [5]: 11.27% and 26% | Population Fragmented Nuclei (%) [5]: 1.67% and 1.87% | Population Healthy Nuclei (%) [5]: 84.35% and 51.4% | Population Hoechst High Intensity Objects (%) [5]: 0.1% and 0.47% | Population Membrane Permeable-Phenotype (%) [5]: 6.07% and 4.55% | Population Mitochondria Different-Phenotype (%) [5]: 35.82% and 54.55% | Population Mitotic Cells (%) [5]: 88.73% and 74% | Population Normal (%) [5]: 99.9% and 99.53% | Population Apoptotic (%) [6]: 55.17% and 79.57% | Population Fragmented Nuclei (%) [6]: 2.27% and 2.56% | Population Healthy Nuclei (%) [6]: 64.87% and 37.82% | Population Hoechst High Intensity Objects (%) [6]: 0.28% and 0% | Population Membrane Permeable-Phenotype (%) [6]: 1.31% and 1.69% | Population Mitochondria Different-Phenotype (%) [6]: 97.38% and 91.53% | Population Mitotic Cells (%) [6]: 44.83% and 20.43% | Population Normal (%) [6]: 99.72% and 100% | Population Pyknosed Nuclei (%) [6]: 32.86% and 59.62% | Population Tubulin-Different-Phenotype (%) [6]: 94.32% and 98.31% | Total Cell Count [6]: 354 and 156
